Assay results as given in ChEMBL document CHEMBL2062460, “Disubstituted thiourea derivatives and their activity on CNS: synthesis and biological evaluation” (Eur J Med Chem, 2012).
≈ marks a conversion by molar mass, not a printed value. Calls of active or inactive are those of the source. No cut-off for these calls is given here.

system: Staphylococcus aureus; assay: Antibacterial activity against methicillin-resistant Staphylococcus aureus clinical isolate 275/08 after 18 hrs by twofold serial agar dilution technique; format: functional; conditions: clinical isolate 275/08, 18 h
Method in brief: (§1)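 Clinical isolates came from patients in Warsaw Medical University Hospitals and were classed as methicillin-susceptible or -resistant. MIC was determined by twofold serial agar dilution on Mueller–Hinton II agar (CLSI), 3.125–400 µg/mL in agar, with compounds in methanol or DMSO. Inoculum was 10^4 CFU/mL and plates were read after 18 h at 35 °C.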

Row | SMILES | MIC [µg/mL]
1 | Fc1ccc(NC(=S)Nc2nc[nH]n2)cc1 | 100 (≈ 421 µM)

system: Staphylococcus aureus; assay: Antibacterial activity against methicillin-susceptible Staphylococcus aureus clinical isolate 369/09 after 18 hrs by twofold serial agar dilution technique; format: functional; conditions: clinical isolate 369/09, 18 h; method in brief: as §1

Row | SMILES | MIC [µg/mL]
2 | Fc1ccc(NC(=S)Nc2nc[nH]n2)cc1 | 50 (≈ 211 µM)

system: Staphylococcus aureus; assay: Antibacterial activity against methicillin-resistant Staphylococcus aureus clinical isolate 307/08 after 18 hrs by twofold serial agar dilution technique; format: functional; conditions: clinical isolate 307/08, 18 h; method in brief: as §1

Row | SMILES | MIC [µg/mL]
3 | Fc1ccc(NC(=S)Nc2nc[nH]n2)cc1 | 50 (≈ 211 µM)

system: Escherichia coli; assay: Antibacterial activity against Escherichia coli ATCC 10538 at 400 ug/disc after 18 hrs by disc diffusion method; format: functional, organism-based; conditions: not given
Method in brief: (§2)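 Disc diffusion per CLSI on Mueller–Hinton II agar; 9 mm paper discs loaded from methanol or DMSO solutions to 400 µg per disc, dried; growth inhibition zone diameter read after 18 h at 35 °C.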

Row | SMILES | diameter of the inhibition zone (DIZ)
4 | Fc1ccc(NC(=S)Nc2nc[nH]n2)cc1 | inactive

system: Proteus vulgaris; assay: Antibacterial activity against Proteus vulgaris NCTC 4635 at 400 ug/disc after 18 hrs by disc diffusion method; format: functional, organism-based; conditions: not given; method in brief: as §2

Row | SMILES | diameter of the inhibition zone (DIZ)
5 | Fc1ccc(NC(=S)Nc2nc[nH]n2)cc1 | inactive

system: Staphylococcus aureus; assay: Antibacterial activity against methicillin-susceptible Staphylococcus aureus clinical isolate 339/09 after 18 hrs by twofold serial agar dilution technique; format: functional; conditions: clinical isolate 339/09, 18 h; method in brief: as §1

Row | SMILES | MIC [µg/mL]
6 | Fc1ccc(NC(=S)Nc2nc[nH]n2)cc1 | 50 (≈ 211 µM)

system: Staphylococcus aureus; assay: Antibacterial activity against Staphylococcus aureus ATCC 6538 at 400 ug/disc after 18 hrs by disc diffusion method; format: functional; conditions: ATCC 6538, 18 h, read-out: DIZ; method in brief: as §2

Row | SMILES | zone of inhibition at 400 µg/disc [mm]
7 | Fc1ccc(NC(=S)Nc2nc[nH]n2)cc1 | 14

system: Staphylococcus aureus; assay: Antibacterial activity against methicillin-resistant Staphylococcus aureus clinical isolate 356/09 after 18 hrs by twofold serial agar dilution technique; format: functional; conditions: clinical isolate 356/09, 18 h; method in brief: as §1

Row | SMILES | MIC [µg/mL]
8 | Fc1ccc(NC(=S)Nc2nc[nH]n2)cc1 | 50 (≈ 211 µM)

system: Candida parapsilosis; assay: Antifungal activity against Candida parapsilosis ATCC 22019 at 400 ug/disc after 18 hrs by disc diffusion method; format: functional, organism-based; conditions: not given
Method in brief: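 Yeasts tested by disc diffusion (CLSI) on RPMI agar with 2% glucose; 9 mm paper discs bearing 400 µg compound from methanol or DMSO solution; inhibition zone diameter read after 18 h at 35 °C.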

Row | SMILES | diameter of the inhibition zone (DIZ)
9 | Fc1ccc(NC(=S)Nc2nc[nH]n2)cc1 | inactive

system: Escherichia coli; assay: Antibacterial activity against Escherichia coli ATCC 25922 at 400 ug/disc after 18 hrs by disc diffusion method; format: functional, organism-based; conditions: not given; method in brief: as §2

Row | SMILES | diameter of the inhibition zone (DIZ)
10 | Fc1ccc(NC(=S)Nc2nc[nH]n2)cc1 | inactive

system: Staphylococcus aureus; assay: Antibacterial activity against methicillin-resistant Staphylococcus aureus clinical isolate 376/09 after 18 hrs by twofold serial agar dilution technique; format: functional; conditions: clinical isolate 376/09, 18 h; method in brief: as §1

Row | SMILES | MIC [µg/mL]
11 | Fc1ccc(NC(=S)Nc2nc[nH]n2)cc1 | 50 (≈ 211 µM)

system: Staphylococcus aureus; assay: Antibacterial activity against methicillin-resistant Staphylococcus aureus clinical isolate 325/09 after 18 hrs by twofold serial agar dilution technique; format: functional; conditions: clinical isolate 325/09, 18 h; method in brief: as §1

Row | SMILES | MIC [µg/mL]
12 | Fc1ccc(NC(=S)Nc2nc[nH]n2)cc1 | 50 (≈ 211 µM)

system: Enterococcus hirae; assay: Antibacterial activity against Enterococcus hirae ATCC 10541 at 400 ug/disc after 18 hrs by disc diffusion method; format: functional; conditions: ATCC 10541, 18 h, read-out: DIZ; method in brief: as §2

Row | SMILES | zone of inhibition at 400 µg/disc [mm]
13 | Fc1ccc(NC(=S)Nc2nc[nH]n2)cc1 | 11

system: not listed separately; assay: Cytotoxicity against human MT4 cells after 96 hrs by MTT assay; format: cell-based; conditions: not given

Row | SMILES | CC50 at 96 h [µM]
14 | Fc1ccc(NC(=S)Nc2nc[nH]n2)cc1 | > 100

system: Bacillus cereus; assay: Antibacterial activity against Bacillus cereus ATCC 11778 at 400 ug/disc after 18 hrs by disc diffusion method; format: functional; conditions: ATCC 11778, 18 h, read-out: DIZ; method in brief: as §2

Row | SMILES | zone of inhibition at 400 µg/disc [mm]
15 | Fc1ccc(NC(=S)Nc2nc[nH]n2)cc1 | 16

system: Staphylococcus epidermidis; assay: Antibacterial activity against methicillin-resistant Staphylococcus epidermidis clinical isolate 315/08 after 18 hrs by twofold serial agar dilution technique; format: functional; conditions: clinical isolate 315/08, 18 h; method in brief: as §1

Row | SMILES | MIC [µg/mL]
16 | Fc1ccc(NC(=S)Nc2nc[nH]n2)cc1 | 50 (≈ 211 µM)

system: Micrococcus luteus; assay: Antibacterial activity against Micrococcus luteus ATCC 10240 at 400 ug/disc after 18 hrs by disc diffusion method; format: functional; conditions: ATCC 10240, 18 h, read-out: DIZ; method in brief: as §2

Row | SMILES | zone of inhibition at 400 µg/disc [mm]
17 | Fc1ccc(NC(=S)Nc2nc[nH]n2)cc1 | 23

system: Bacillus subtilis; assay: Antibacterial activity against Bacillus subtilis ATCC 6633 at 400 ug/disc after 18 hrs by disc diffusion method; format: functional; conditions: ATCC 6633, 18 h, read-out: DIZ; method in brief: as §2

Row | SMILES | zone of inhibition at 400 µg/disc [mm]
18 | Fc1ccc(NC(=S)Nc2nc[nH]n2)cc1 | 22

system: Staphylococcus epidermidis; assay: Antibacterial activity against methicillin-resistant Staphylococcus epidermidis clinical isolate 311/08 after 18 hrs by twofold serial agar dilution technique; format: functional; conditions: clinical isolate 311/08, 18 h; method in brief: as §1

Row | SMILES | MIC [µg/mL]
19 | Fc1ccc(NC(=S)Nc2nc[nH]n2)cc1 | 50 (≈ 211 µM)
